Like-named read-outs stand apart in the source and are kept apart here.
Tests used:
[1] = test system: three human malignant melanoma cell lines and three breast cancer cell lines; assay: MTS cell proliferation assay, average over the panel; assay type: cell-based; details: for IC50: read-out: average IC50
[2] = target: purified porcine brain tubulin (Sus scrofa, UniProt P02554+Q2XVP4); assay: Cell-free tubulin polymerization assay; assay type: biochemical; details: 10 μM, tubulin 3 mg/mL, GTP 1 mM, 1 h
purified porcine brain tubulin, sequence (Q2XVP4 whole entry): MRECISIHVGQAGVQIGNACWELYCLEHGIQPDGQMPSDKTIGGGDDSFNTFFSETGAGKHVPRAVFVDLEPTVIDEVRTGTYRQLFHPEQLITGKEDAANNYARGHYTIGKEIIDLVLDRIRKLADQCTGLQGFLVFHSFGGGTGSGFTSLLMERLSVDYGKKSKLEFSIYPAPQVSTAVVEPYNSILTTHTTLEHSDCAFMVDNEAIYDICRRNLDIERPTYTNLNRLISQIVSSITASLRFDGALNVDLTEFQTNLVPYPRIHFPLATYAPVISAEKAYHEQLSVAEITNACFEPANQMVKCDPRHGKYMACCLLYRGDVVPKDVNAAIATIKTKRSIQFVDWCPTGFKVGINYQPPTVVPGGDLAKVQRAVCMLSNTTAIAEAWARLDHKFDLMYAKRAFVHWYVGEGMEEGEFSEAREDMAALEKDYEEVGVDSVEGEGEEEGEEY
purified porcine brain tubulin, sequence (P02554 whole entry): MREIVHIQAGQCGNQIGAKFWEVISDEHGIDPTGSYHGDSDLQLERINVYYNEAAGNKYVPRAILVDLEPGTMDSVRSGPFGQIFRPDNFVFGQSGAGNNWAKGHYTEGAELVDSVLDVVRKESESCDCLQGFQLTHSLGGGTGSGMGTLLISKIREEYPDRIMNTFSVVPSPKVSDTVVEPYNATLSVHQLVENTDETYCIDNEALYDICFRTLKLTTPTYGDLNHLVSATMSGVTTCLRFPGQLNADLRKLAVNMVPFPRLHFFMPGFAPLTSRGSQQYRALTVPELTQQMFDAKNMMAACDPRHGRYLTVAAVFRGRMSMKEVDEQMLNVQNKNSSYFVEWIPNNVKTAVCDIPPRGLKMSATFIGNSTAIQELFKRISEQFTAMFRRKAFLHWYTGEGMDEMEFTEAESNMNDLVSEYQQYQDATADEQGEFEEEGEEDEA

A375/TxR cells [3] = assay: Annexin V-FITC/PI apoptosis detection; assay type: cell-based, human; details: 10 nM, 24 h; untreated […]
[4] = Liver microsome stability assay, human; details: for fold improvement of half-life in human liver microsomes: compared to parent compound CH-2-77
A375/TxR xenograft [5] = assay: A375/TxR xenograft antitumor efficacy; assay type: in vivo, NSG mice; details: for average tumor weight: vehicle 2.0 g; for tumor necrosis (H&E of excised tumors): 60c 10 and 20 mg/kg, paclitaxel 10 mg/kg
Summary of the method: (§1)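 Hosts were NSG mice aged 5–6 weeks. At ~100 mm3 mice were randomized by weight and volume into four groups (3 male + 3 female each). Test compound vehicle was PEG300:Tween 80:saline 3:1:6. Dosing was IP three times weekly. The study ended when vehicle tumors neared ~1000 mm3.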

CYP3A = assay: CYP inhibition, CYP3A; assay type: in vitro ADME, human; details: at 10 μM, HLM
TA1535 = assay: AMES fluctuation test, TA1535; parameters: species or system bacteria; details: strain TA1535
A375/TxR xenograft [6] = assay: Spontaneous metastasis in A375/TxR xenograft model; assay type: in vivo, NSG mice; details: for mice that developed liver metastases: n = 6
Summary of the method: as §1

[7] = Systemic toxicity in A375/TxR tumor-bearing mice; assay type: in vivo, NSG mice; details: for histology of major organs (lung, liver, kidney, heart, spleen), H&E: paclitaxel 10 mg/kg, 60c 10 or 20 mg/kg IP
Summary of the method: as §1

CYP2C9 = CYP2C9 (Homo sapiens, UniProt P11712); assay: CYP inhibition, CYP2C9; assay type: in vitro ADME; details: at 10 μM, HLM, diclofenac substrate
CYP2C9, sequence (P11712 whole entry): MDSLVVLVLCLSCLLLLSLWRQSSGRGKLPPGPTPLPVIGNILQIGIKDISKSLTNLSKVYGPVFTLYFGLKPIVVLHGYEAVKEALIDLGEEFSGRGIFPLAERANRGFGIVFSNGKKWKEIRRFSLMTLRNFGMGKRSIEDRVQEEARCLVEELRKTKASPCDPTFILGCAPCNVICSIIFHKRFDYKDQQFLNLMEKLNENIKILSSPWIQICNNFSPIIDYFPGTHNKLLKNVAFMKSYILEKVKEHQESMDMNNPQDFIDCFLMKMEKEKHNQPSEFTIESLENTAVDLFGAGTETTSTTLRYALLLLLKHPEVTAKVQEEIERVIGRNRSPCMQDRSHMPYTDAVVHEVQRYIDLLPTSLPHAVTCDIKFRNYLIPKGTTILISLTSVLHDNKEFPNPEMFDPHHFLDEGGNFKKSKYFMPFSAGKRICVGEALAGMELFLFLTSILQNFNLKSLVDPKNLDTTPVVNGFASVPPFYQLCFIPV

CYP2D6 = CYP2D6 (Homo sapiens, UniProt P10635); assay: CYP inhibition, CYP2D6; assay type: in vitro ADME; details: at 10 μM, HLM, dextromethorphan substrate
CYP2D6, sequence (P10635 whole entry): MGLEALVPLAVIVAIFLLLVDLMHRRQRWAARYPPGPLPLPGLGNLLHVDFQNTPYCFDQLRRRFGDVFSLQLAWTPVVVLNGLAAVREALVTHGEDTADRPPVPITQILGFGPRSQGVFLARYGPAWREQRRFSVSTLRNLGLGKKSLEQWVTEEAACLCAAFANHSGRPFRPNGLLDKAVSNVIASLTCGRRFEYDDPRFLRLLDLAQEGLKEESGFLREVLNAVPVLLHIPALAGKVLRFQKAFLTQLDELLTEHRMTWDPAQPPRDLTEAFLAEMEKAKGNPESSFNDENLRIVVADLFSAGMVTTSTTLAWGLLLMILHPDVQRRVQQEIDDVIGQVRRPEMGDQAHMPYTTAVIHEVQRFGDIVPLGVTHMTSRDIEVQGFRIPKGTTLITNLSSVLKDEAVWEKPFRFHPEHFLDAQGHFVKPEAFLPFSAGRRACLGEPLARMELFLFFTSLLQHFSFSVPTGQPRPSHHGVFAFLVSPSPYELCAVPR

CYP1A = CYP1A (Homo sapiens, UniProt P05177); assay: CYP inhibition, CYP1A; assay type: in vitro ADME; details: at 10 μM, HLM, phenacetin substrate
CYP1A, sequence (P05177 whole entry): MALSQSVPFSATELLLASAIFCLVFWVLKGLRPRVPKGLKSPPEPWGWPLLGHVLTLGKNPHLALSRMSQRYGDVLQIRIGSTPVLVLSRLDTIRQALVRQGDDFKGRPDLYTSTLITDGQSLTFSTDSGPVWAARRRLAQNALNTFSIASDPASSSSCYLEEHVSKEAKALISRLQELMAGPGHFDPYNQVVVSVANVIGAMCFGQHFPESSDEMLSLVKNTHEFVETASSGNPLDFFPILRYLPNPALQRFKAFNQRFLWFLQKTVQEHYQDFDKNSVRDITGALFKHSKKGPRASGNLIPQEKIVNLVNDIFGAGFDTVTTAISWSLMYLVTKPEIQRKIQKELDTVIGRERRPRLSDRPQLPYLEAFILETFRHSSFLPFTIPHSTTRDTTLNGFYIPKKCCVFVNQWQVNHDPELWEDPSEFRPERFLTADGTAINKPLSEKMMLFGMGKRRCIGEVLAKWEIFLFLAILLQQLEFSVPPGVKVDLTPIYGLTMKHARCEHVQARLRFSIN

A100 = assay: AMES fluctuation test, A100; parameters: species or system bacteria; details: strain A100
TA1537 = assay: AMES fluctuation test, TA1537; parameters: species or system bacteria; details: strain TA1537
CYP2B6 = CYP2B6 (Homo sapiens, UniProt P20813); assay: CYP inhibition, CYP2B6; assay type: in vitro ADME; details: at 10 μM, HLM, bupropion substrate
CYP2B6, sequence (P20813 whole entry): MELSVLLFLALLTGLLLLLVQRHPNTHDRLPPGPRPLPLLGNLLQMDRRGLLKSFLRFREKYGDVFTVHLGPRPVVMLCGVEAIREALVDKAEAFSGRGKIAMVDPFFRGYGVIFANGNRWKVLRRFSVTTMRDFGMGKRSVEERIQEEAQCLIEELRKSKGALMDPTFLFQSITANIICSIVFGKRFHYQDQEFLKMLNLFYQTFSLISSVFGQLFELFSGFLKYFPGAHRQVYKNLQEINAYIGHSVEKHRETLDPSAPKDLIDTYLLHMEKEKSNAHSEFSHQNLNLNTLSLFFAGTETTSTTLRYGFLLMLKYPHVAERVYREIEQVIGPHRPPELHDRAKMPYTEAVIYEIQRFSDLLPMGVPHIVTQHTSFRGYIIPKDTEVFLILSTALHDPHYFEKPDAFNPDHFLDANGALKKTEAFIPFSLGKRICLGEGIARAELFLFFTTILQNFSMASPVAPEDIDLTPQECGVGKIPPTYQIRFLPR

A375/TxR cells [8] = assay: Cell cycle analysis by flow cytometry; assay type: cell-based, human; details: 24 h; controls 10 nM, 60c 2.5, 5, 10 nM
CYP2C19 = CYP2C19 (Homo sapiens, UniProt P33261); assay: CYP inhibition, CYP2C19; assay type: in vitro ADME; details: at 10 μM, HLM, omeprazole substrate
CYP2C19, sequence (P33261 whole entry): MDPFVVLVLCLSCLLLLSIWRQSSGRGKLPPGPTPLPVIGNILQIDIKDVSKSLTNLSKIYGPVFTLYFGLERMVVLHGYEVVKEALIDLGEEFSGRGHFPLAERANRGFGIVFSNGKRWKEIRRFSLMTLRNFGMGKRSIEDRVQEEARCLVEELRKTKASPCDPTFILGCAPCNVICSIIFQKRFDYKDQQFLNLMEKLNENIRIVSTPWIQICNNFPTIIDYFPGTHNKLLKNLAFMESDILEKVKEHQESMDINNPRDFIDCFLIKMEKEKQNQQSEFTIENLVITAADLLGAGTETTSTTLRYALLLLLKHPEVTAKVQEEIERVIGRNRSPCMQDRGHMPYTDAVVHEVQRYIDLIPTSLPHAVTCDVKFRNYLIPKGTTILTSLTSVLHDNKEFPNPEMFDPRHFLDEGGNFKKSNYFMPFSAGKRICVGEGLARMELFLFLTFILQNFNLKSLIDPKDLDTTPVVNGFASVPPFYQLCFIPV

TA98 = assay: AMES fluctuation test, TA98; parameters: species or system bacteria; details: strain TA98
M14/LCC6MDR1 = assay: MTS cell proliferation assay, M14/LCC6MDR1; assay type: cell-based; details: Homo sapiens, 72 h, read-out: IC50, M14/LCC6MDR1
A375 = assay: MTS cell proliferation assay, A375; assay type: cell-based, human; details: read-out: IC50 ± SEM, A375, melanoma cell line, 72 h, n = 4
RPMI7951 = assay: MTS cell proliferation assay, RPMI7951; assay type: cell-based, human; details: read-out: IC50 ± SEM, RPMI7951, melanoma cell line, 72 h, n = 4
M14 = assay: MTS cell proliferation assay, M14; assay type: cell-based, human; details: read-out: IC50 ± SEM, M14, melanoma cell line, 72 h, n = 4
MDA-MB-231 = assay: MTS cell proliferation assay, MDA-MB-231; assay type: cell-based, human; details: read-out: IC50 ± SEM, MDA-MB-231, breast cancer cell line, 72 h, n = 4
SKBR3 = assay: MTS cell proliferation assay, SKBR3; assay type: cell-based, human; details: read-out: IC50 ± SEM, SKBR3, breast cancer cell line, 72 h, n = 4
[9] = Liver microsome stability assay, mouse; details: 0.5 mg/mL protein, 10 μM compound, NADPH
MDA-MB-453 = assay: MTS cell proliferation assay, MDA-MB-453; assay type: cell-based, human; details: read-out: IC50 ± SEM, MDA-MB-453, breast cancer cell line, 72 h, n = 4

In the case of `COc1cc(C(=O)c2cccc(-c3ccc(C)cc3)n2)cc(OC)c1OC` [CH-2–1, (6-(p-Tolyl)pyridin-2-yl)(3,4,5-trimethoxyphenyl)methanone, reference compound], the IC50 ([1]; Homo sapiens) is reported as 3.7 nM.
With `COc1cc(C(=O)c2cccc(-c3ccc(C)c(O)c3)n2)cc(OC)c1OC` [CH-2–77] the “effect on tubulin polymerization” value [2] was “interfered with tubulin polymerization”, the IC50 ([1]; Homo sapiens) was 2.5 nM and the apoptotic cells (A375/TxR cells [3]) was 51.1%.
In the case of `COc1cc(C(=O)c2cccc(-c3ccc(N(C)C)cc3)n2)cc(OC)c1OC` [Compound 4c, (6-(4-(Dimethylamino)phenyl)pyridin-2-yl) (3,4,5-trimethoxyphenyl)methanone], the IC50 ([1]; Homo sapiens) is reported as 48.7 nM and the “fold reduction in antiproliferative activity” value ([1]; compared to CH-2–1, average IC50) is reported as 13 fold.
`COc1cc(C(=O)c2cccc(-c3ccc(C)cc3)n2)cc2c1OCCO2` [Compound 10, (8-Methoxy-2,3-dihydrobenzo[b][1,4]dioxin-6-yl)(6-(p-tolyl)-pyridin-2-yl)methanone] gave an IC50 ([1]; Homo sapiens) of 3.8 nM.
Compound `CCc1c(OC)cc(C(=O)c2cccc(-c3ccc(C)c(O)c3)n2)cc1OC` [Compound 13, (4-Ethyl-3,5-dimethoxyphenyl)(6-(3-hydroxy-4-methylphenyl)-pyridin-2-yl)methanone] has an IC50 ([1]; Homo sapiens) of 18.3 nM.
In the case of `COc1cc(-c2n[nH]c3ccc(-c4ccc(C)c(O)c4)nc23)cc(OC)c1OC` [Compound 22, 2-Methyl-5-(3-(3,4,5-trimethoxyphenyl)-1H-pyrazolo[4,3-b]-pyridin-5-yl)phenol], the IC50 ([1]; Homo sapiens) is reported as 34.1 nM and the “fold improvement of half-life in human liver microsomes” value (from here on “fold improvement of half-life”) [4] is reported as 19 fold.
For `COc1cc(C(=O)c2nc(-c3ccc(C)c(O)c3)[nH]c2Br)cc(OC)c1OC` [Compound 29, (5-Bromo-2-(3-hydroxy-4-methylphenyl)-1H-imidazol-4-yl)-(3,4,5-trimethoxyphenyl)methanone], the IC50 ([1]; Homo sapiens) was 80.5 nM.
Work on `COc1cc(C(=O)c2cncc(-c3ccc(C)cc3)n2)cc(OC)c1OC` [Compound 35, (6-(p-Tolyl)pyrazin-2-yl)(3,4,5-trimethoxyphenyl)methanone] yielded an IC50 ([1]; Homo sapiens) of 4.2 nM.
`COc1cc(C(=O)c2cncc(-c3ccc(C)c(O)c3)n2)cc(OC)c1OC` [Compound 40a, (6-(3-Hydroxy-4-methylphenyl)pyrazin-2-yl)(3,4,5-trimethoxyphenyl)methanone] showed an IC50 ([1]; Homo sapiens) of 9.2 nM.
Compound `COc1cc(C(=O)c2cncc(-c3cccc4[nH]ncc34)n2)cc(OC)c1OC` [Compound 40c, (6-(1H-Indazol-4-yl)pyrazin-2-yl)(3,4,5-trimethoxyphenyl)-methanone] has an IC50 ([1]; Homo sapiens) of 33.7 nM.
In the case of `COc1cc(C(=O)c2ccnc(-c3ccc(C)c(O)c3)n2)cc(OC)c1OC` [Compound 46a, (2-(3-Hydroxy-4-methylphenyl)pyrimidin-4-yl)(3,4,5-trimethoxyphenyl)methanone], the IC50 ([1]; Homo sapiens) is reported as 8.2 nM.
With `COc1cc(C(=O)c2ccnc(-c3c[nH]c4ccccc34)n2)cc(OC)c1OC` [Compound 46b, (2-(1H-Indol-3-yl)pyrimidin-4-yl)(3,4,5-trimethoxyphenyl)-methanone] the IC50 ([1]; Homo sapiens) was 26.3 nM.
In the case of `COc1cc(C(=O)c2cc(C)cc(-c3ccc(C)cc3)n2)cc(OC)c1OC` [Compound 50a, (4-Methyl-6-(p-tolyl)pyridin-2-yl)(3,4,5-trimethoxyphenyl)-methanone], the IC50 ([1]; Homo sapiens) is reported as 7.7 nM and the “fold improvement of half-life” value [4] is reported as 3 fold.
For `COc1cc(C(=O)c2cc(OC)c(OC)c(OC)c2)nc(-c2ccc(C)cc2)c1` [Compound 54a, (4-Methoxy-6-(p-tolyl)pyridin-2-yl)(3,4,5-trimethoxyphenyl)-methanone], the “fold improvement of half-life” value [4] was 3 fold.
In the case of `COc1cc(C(=O)c2cc(OC)c(OC)c(OC)c2)nc(-c2ccc(C)c(O)c2)c1` [Compound 55b, (6-(3-Hydroxy-4-methylphenyl)-4-methoxypyridin-2-yl)(3,4,5-trimethoxyphenyl)methanone], the “fold improvement of half-life” value [4] is reported as 3 fold.
With `COc1cc(C(=O)c2nc(-c3ccc(C)c(O)c3)ccc2F)cc(OC)c1OC` [Compound 60c, (3-Fluoro-6-(3-hydroxy-4-methylphenyl)pyridin-2-yl)(3,4,5-trimethoxyphenyl)methanone] the average tumor weight (A375/TxR xenograft [5]; 10 mg/kg IP) was 1.13 g, the average tumor weight (A375/TxR xenograft [5]; 20 mg/kg IP) was 0.76 g and the “tumor necrosis (H&E of excised tumors)” value (A375/TxR xenograft [5]) was “highly necrotic”. The CYP3A inhibition (CYP3A; midazolam substrate) was “CYP3A (HLM, midazolam substrate): 34.7%”, the CYP3A inhibition (CYP3A; testosterone substrate) was “CYP3A (HLM, testosterone substrate): 51.8%” and the AMES fluctuation test (TA1535) was “TA1535: no mutation”. For the same compound, the “mice that developed liver metastases” value (A375/TxR xenograft [6]; 20 mg/kg IP) was “none”, the “lung metastasis (H&E)” value (A375/TxR xenograft [6]; 10 and 20 mg/kg IP) was “lung nodules were markedly sparse and of reduced size” and the “body weight during therapy” value ([7]; 10 or 20 mg/kg IP, 3 times/week, 18 days) was “without weight loss”. For the same compound, the “histology of major organs (lung, liver, kidney, heart, spleen), H&E” value [7] was “no apparent pathological changes in the major organs”, the CYP2C9 inhibition (CYP2C9) was “CYP2C9 (HLM, diclofenac substrate): 54.7%” and the CYP2D6 inhibition (CYP2D6) was “CYP2D6 (HLM, dextromethorphan substrate): 11.9%”. For the same compound, the CYP1A inhibition (CYP1A) was “CYP1A (HLM, phenacetin substrate): 50.9%”, the “effect on tubulin polymerization” value [2] was “strongly inhibited microtubule polymerization” and the AMES fluctuation test (A100) was “A100: no mutation”. For the same compound, the AMES fluctuation test (TA1537) was “TA1537: no mutation”, the CYP2B6 inhibition (CYP2B6) was “CYP2B6 (HLM, bupropion substrate): 12%” and the “effect on cell cycle distribution” value (A375/TxR cells [8]) was “dose-dependent accumulation of cells in the G2/M phase”. For the same compound, the CYP2C19 inhibition (CYP2C19) was “CYP2C19 (HLM, omeprazole substrate): 49%” and the AMES fluctuation test (TA98) was “TA98: no mutation”.
With `COc1cc(C(=O)c2cc(F)cc(-c3ccc(C(F)F)cc3)c2)cc(OC)c1OC` [Compound 64, (4′-(Difluoromethyl)-5-fluoro-[1,1′-biphenyl]-3-yl)(3,4,5-trimethoxyphenyl)methanone] the IC50 ([1]; Homo sapiens) was 60.8 nM.
In the case of `COc1cc2c(c(OC)c1OC)-c1ccc(OC)c(=O)cc1[C@@H](NC(C)=O)CC2` [colchicine], the IC50 (M14/LCC6MDR1) is reported as > 1000 nM and the “effect on cell cycle distribution” value (A375/TxR cells [8]) is reported as “normal cell cycle progression”.
For `CC(=O)O[C@H]1C(=O)[C@@]2(C)[C@H]([C@H](OC(=O)c3ccccc3)[C@]3(O)C[C@H](OC(=O)[C@H](O)[C@@H](NC(=O)c4ccccc4)c4ccccc4)C(C)=C1C3(C)C)[C@]1(OC(C)=O)CO[C@@H]1C[C@@H]2O` [paclitaxel, reference compound], the “increase of tumor volume vs vehicle” value (A375/TxR xenograft [5]; 10 mg/kg IP, 3 times/week, 18 days) was “approximately 5.3%”, the average tumor weight (A375/TxR xenograft [5]; 10 mg/kg IP) was 2.1 g and the “tumor necrosis (H&E of excised tumors)” value (A375/TxR xenograft [5]) was “all viable”. For the same compound, the “mice that developed liver metastases” value (A375/TxR xenograft [6]; 10 mg/kg IP, vehicle 83%) was 83%, the “histology of major organs (lung, liver, kidney, heart, spleen), H&E” value [7] was “no apparent pathological changes in the major organs” and the “effect on tubulin polymerization” value [2] was “increased rate of tubulin polymerization”. The “effect on cell cycle distribution” value (A375/TxR cells [8]) was “normal cell cycle progression”.
For “(6-(Indolin-6-yl)pyridin-2-yl)(3,4,5-trimethoxyphenyl)methanone [Compound 4b]”, the IC50 (A375) was 5 ± 1 nM, the IC50 (RPMI7951) was 5.9 ± 1.5 nM and the IC50 (M14) was 5.6 ± 1.4 nM. The IC50 (MDA-MB-231) was 5.3 ± 1 nM, the IC50 (SKBR3) was 5.5 ± 1.2 nM and the “metabolic stability in mouse liver microsome t1/2” value [9] was 4.2 ± 0.00 min. The IC50 ([1]; average over six cancer cell lines) was 5.5 nM, the IC50 (MDA-MB-453) was 5.9 ± 1.4 nM and the “metabolic stability in human liver microsome t1/2” value ([4]; 0.5 mg/mL protein, 10 μM compound, NADPH) was 15 ± 1.2 min.
